Assay results taken from ChEMBL document CHEMBL4627348, “Synthesis of (1,3,4-thiadiazol-2-yl)-acrylamide derivatives as potential antitumor agents against acute leukemia cells” (Bioorg Med Chem Lett, 2020).
Activity calls are given as the source filed them. No cut-off for these calls is given here.

Assays:
RS4-11 [1] = experiment: Antiproliferative activity against human RS4:11 cells assessed as growth inhibition at 20 uM after 48 hrs by CCK-8 assay relative to control; type: functional; settings: for inhibition of growth at 20 µM: RS4-11, 48 h, read-out: GI
Method in brief: (§1)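 Single-dose screen at 20 μM in RS4;11 (human ALL), HL-60 (human promyelocytic leukemia) and HEK293T (normal-cell model). Cells exposed 48 h, viability read by CCK-8, growth inhibition ratio expressed relative to control.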

HL-60 = experiment: Antiproliferative activity against human HL60 cells assessed as growth inhibition at 20 uM after 48 hrs by CCK-8 assay relative to control; type: functional; settings: for inhibition of growth at 20 µM: HL-60, 48 h, read-out: GI; method in brief: as §1
[2] = Cytotoxicity against HEK293T cells assessed as growth inhibition at 20 uM after 48 hrs by CCK8 assay relative to control; type: cell-based, HEK-293T; settings: human, HEK293T cells; read-out: GI; method in brief: as §1
HEK-293T = experiment: Cytotoxicity against human HEK293T cells assessed as growth inhibition after 48 hrs by CCK8 assay; type: cell-based
RS4-11 [3] = experiment: Antiproliferative activity against human RS4:11 cells assessed as growth inhibition after 48 hrs by CCK-8 assay; type: functional, cell-based; settings: RS4-11, 48 h

| Structure (SMILES) | inhibition of growth at 20 µM (RS4-11 [1]) [%] | inhibition of growth at 20 µM (HL-60) [%] | inhibition at 48 h, 20 µM [2] [%] | growth inhibition (GI) (RS4-11 [1]) | growth inhibition (GI) (HL-60) | IC50 (HEK-293T) [µM] | IC50 (RS4-11 [3]) [µM] |
| --- | --- | --- | --- | --- | --- | --- | --- |
| N#C/C(=C\c1ccccc1OS(=O)(=O)c1ccc(F)cc1)C(=O)Nc1nnc(Cc2ccccc2)s1 | 69 | 22 | 6 | – | – | – | – |
| N#C/C(=C\c1cccc(OS(=O)(=O)c2cccs2)c1)C(=O)Nc1nnc(-c2cccs2)s1 | – | 30 | 50 | inactive | – | – | – |
| N#C/C(=C\c1ccccc1OS(=O)(=O)c1ccc(Cl)cc1)C(=O)Nc1nnc(-c2cccs2)s1 | 22 | 17 | 46 | – | – | – | – |
| N#C/C(=C\c1ccccc1OS(=O)(=O)c1ccc(Cl)cc1)C(=O)Nc1nnc(Cc2ccc(F)cc2)s1 | 68 | 20 | 6 | – | – | – | – |
| N#C/C(=C\c1ccccc1OS(=O)(=O)c1ccc([N+](=O)[O-])cc1)C(=O)Nc1nnc(-c2cccs2)s1 | 40 | 23 | 33 | – | – | – | – |
| N#C/C(=C\c1cccc(NS(=O)(=O)c2ccc(F)cc2)c1)C(=O)Nc1nnc(-c2cccs2)s1 | 22 | – | 29 | – | inactive | – | – |
| Cc1ccc(S(=O)(=O)Oc2ccccc2/C=C(\C#N)C(=O)Nc2nnc(Cc3cccc(F)c3)s2)cc1 | 56 | 11 | 9 | – | – | – | – |
| N#C/C(=C\c1ccccc1OS(=O)(=O)c1ccc(Cl)cc1)C(=O)Nc1nnc(Cc2cccc3ccccc23)s1 | 68 | 15 | 16 | – | – | – | – |
| Cc1ccc(S(=O)(=O)Oc2cccc(/C=C(\C#N)C(=O)Nc3nnc(-c4ccccc4Cl)s3)c2)cc1 | 44 | 67 | 55 | – | – | – | – |
| Cc1ccc(Cc2nnc(NC(=O)/C(C#N)=C/c3ccccc3OS(=O)(=O)c3ccccc3[N+](=O)[O-])s2)cc1 | – | 33 | 6 | inactive | – | – | – |
| Cc1ccc(Cc2nnc(NC(=O)/C(C#N)=C/c3ccccc3OS(=O)(=O)c3ccc(F)cc3)s2)cc1 | 73 | 11 | 11 | – | – | – | – |
| Cc1ccc(S(=O)(=O)Oc2ccccc2/C=C(\C#N)C(=O)Nc2nnc(Cc3cccc4ccccc34)s2)cc1 | 73 | 19 | 23 | – | – | – | – |
| N#C/C(=C\c1ccccc1OS(=O)(=O)c1ccc(Cl)cc1)C(=O)Nc1nnc(Cc2cccc(F)c2)s1 | 71 | 42 | 29 | – | – | – | – |
| N#C/C(=C\c1ccccc1OS(=O)(=O)c1ccc(F)cc1)C(=O)Nc1nnc(Cc2ccc(Cl)cc2)s1 | 64 | 20 | 14 | – | – | – | – |
| COc1ccc(Cc2nnc(NC(=O)/C(C#N)=C/c3ccccc3OS(=O)(=O)c3ccc(Cl)cc3)s2)cc1 | 79 | – | 34 | – | – | > 50 | 4.02 |
| N#C/C(=C\c1ccccc1OS(=O)(=O)c1ccc(OC(F)(F)F)cc1)C(=O)Nc1nnc(-c2cccs2)s1 | 39 | 48 | 42 | – | – | – | – |
| N#C/C(=C\c1ccccc1OS(=O)(=O)c1ccc(F)cc1)C(=O)Nc1nnc(Cc2cccc(F)c2)s1 | 72 | 22 | 17 | – | – | – | – |
| Cc1ccc(S(=O)(=O)Oc2cccc(/C=C(\C#N)C(=O)Nc3nnc(-c4ccccc4)s3)c2)cc1 | 35 | 63 | 52 | – | – | – | – |
| Cc1ccc(S(=O)(=O)Oc2ccccc2/C=C(\C#N)C(=O)Nc2nnc(Cc3ccccc3)s2)cc1 | 69 | 16 | 15 | – | – | – | – |

| Structure (SMILES) | inhibition of growth at 20 µM (RS4-11 [1]) [%] | inhibition of growth at 20 µM (HL-60) [%] | inhibition at 48 h, 20 µM [2] [%] | growth inhibition (GI) (RS4-11 [1]) | growth inhibition (GI) (HL-60) | IC50 (HEK-293T) [µM] | IC50 (RS4-11 [3]) [µM] |
| --- | --- | --- | --- | --- | --- | --- | --- |
| Cc1ccc(S(=O)(=O)Oc2ccccc2/C=C(\C#N)C(=O)Nc2nnc(Cc3ccc(Cl)cc3)s2)cc1 | 69 | 15 | 20 | – | – | – | – |
| N#C/C(=C\c1ccccc1OS(=O)(=O)c1ccc([N+](=O)[O-])cc1)C(=O)Nc1nnc(Cc2ccc(Cl)cc2)s1 | 66 | 34 | 19 | – | – | – | – |
| N#C/C(=C\c1ccccc1OS(=O)(=O)c1ccc(Cl)cc1)C(=O)Nc1nnc(Cc2ccccc2)s1 | 73 | 26 | 25 | – | – | – | – |
| COc1ccc(Cc2nnc(NC(=O)/C(C#N)=C/c3ccccc3OS(=O)(=O)c3ccc(F)cc3)s2)cc1 | 80 | 25 | 6 | – | – | – | – |
| Cc1ccc(Cc2nnc(NC(=O)/C(C#N)=C/c3ccccc3OS(=O)(=O)c3ccc(Cl)cc3)s2)cc1 | 72 | 38 | 8 | – | – | – | – |
| Cc1ccc(S(=O)(=O)Oc2ccccc2/C=C(\C#N)C(=O)Nc2nnc(Cc3ccc(F)cc3)s2)cc1 | 72 | – | 16 | – | inactive | – | – |
| CS(=O)(=O)Oc1ccc(/C=C(\C#N)C(=O)Nc2nnc(-c3cccs3)s2)cc1 | 13 | – | 19 | – | inactive | – | – |
| Cc1ccc(Cc2nnc(NC(=O)/C(C#N)=C/c3ccccc3OS(=O)(=O)c3ccc(C)cc3)s2)cc1 | 66 | 17 | 22 | – | – | – | – |
| N#C/C(=C\c1ccccc1OS(=O)(=O)c1ccccc1[N+](=O)[O-])C(=O)Nc1nnc(Cc2ccc(F)cc2)s1 | 61 | 35 | 6 | – | – | – | – |
| N#C/C(=C\c1ccccc1OS(=O)(=O)c1ccc(Cl)cc1)C(=O)Nc1nnc(Cc2ccc(Cl)cc2)s1 | 64 | 15 | 14 | – | – | – | – |
| Cc1ccc(Cc2nnc(NC(=O)/C(C#N)=C/c3ccccc3OS(=O)(=O)c3ccc([N+](=O)[O-])cc3)s2)cc1 | 64 | 17 | 9 | – | – | – | – |
| N#C/C(=C\c1ccccc1OS(=O)(=O)c1ccc([N+](=O)[O-])cc1)C(=O)Nc1nnc(Cc2cccc3ccccc23)s1 | 58 | 18 | 25 | – | – | – | – |
| COc1ccc(Cc2nnc(NC(=O)/C(C#N)=C/c3ccccc3OS(=O)(=O)c3ccc(C)cc3)s2)cc1 | 70 | 25 | 21 | – | – | – | – |
| N#C/C(=C\c1ccccc1OS(=O)(=O)c1ccccc1[N+](=O)[O-])C(=O)Nc1nnc(Cc2ccccc2)s1 | 71 | 12 | 10 | – | – | – | – |
| N#C/C(=C\c1ccccc1OS(=O)(=O)c1ccc([N+](=O)[O-])cc1)C(=O)Nc1nnc(Cc2ccc(F)cc2)s1 | 55 | 18 | 8 | – | – | – | – |
| Cc1nnc(NC(=O)/C(C#N)=C/c2cccc(OS(C)(=O)=O)c2)s1 | 33 | 20 | 20 | – | – | – | – |
| N#C/C(=C\c1ccccc1OS(=O)(=O)c1ccc(F)cc1)C(=O)Nc1nnc(Cc2cccc3ccccc23)s1 | 68 | 12 | 15 | – | – | – | – |
| N#C/C(=C\c1ccccc1OS(=O)(=O)c1ccccc1[N+](=O)[O-])C(=O)Nc1nnc(Cc2ccc(Cl)cc2)s1 | 65 | 19 | 20 | – | – | – | – |
| COc1ccc(Cc2nnc(NC(=O)/C(C#N)=C/c3ccccc3OS(=O)(=O)c3ccccc3[N+](=O)[O-])s2)cc1 | 68 | 25 | 18 | – | – | – | – |
